Bioassay records: PubChem BioAssay, several laboratories
Runt-SMMHC FRET = Runt domain-CBFb-SMMHC interaction inhibition. Cerulean-Runt/Venus-CBFb-SMMHC FRET ratio 530/480, 1 h. hit rate 0.74% among 220,000. AID 1434. Q01196+Q13951. inhibition, % at 20 µM;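 active = mean inhibition across duplicate retests at 20 µM reaching about 50%, limit read from the data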;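 note: inhibitors lower the FRET ratio by blocking Runt binding to CBFb-SMMHC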
Runt-CBFb FRET = Runt domain-CBFb interaction inhibition; Q01196+Q13951; Cerulean-Runt/Venus-CBFb FRET ratio 530/480, 1 h; inhibition, % at 20 µM; hit rate 0.46% among 220,000;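 active = inhibition over about 50% at 20 µM in the single-dose screen, limit read from the data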
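Buffer or medium: Tris pH 7.5 buffer with BSA. Assay system: Cerulean-labeled Runt domain protein. Amount: each fluorescent fusion protein 100 nM. Read-out basis: loss of energy transfer signal. Incubation: 1 h compound exposure, room temperature. Probe or stimulus: Venus-CBFb binding partner, 100 nM. Detection: FRET, excitation 422 nm, emission at 530 and 480 nm.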
PfM18AAP inh-1 = blocks P. falciparum M18 aspartyl aminopeptidase; AID 1822; recombinant PfM18AAP, H-Glu-NHMec fluorogenic cleavage; inhibition, % at 7.35 µM; hit rate 1.2% among 290,000;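 active = inhibition above the campaign mean inhibition over all tested compounds plus 3 SD, cut at about 28% in these data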
RanGTP-Impb inh = inhibitors of RanGTP-importin-beta interaction, primary screen, biochemical, FRET, CFP-Ran, YFP-importin-beta, homogeneous; AID 2216; inhibition, % (concentration not given with the values); hit rate 1.1% among 300,000; cell-free CFP-Ran/YFP-importin-beta FRET ratio;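 active = more than half of the replicate wells show a fall in the fluorescence ratio signal beyond about 16%, limit read from the data, passing the limit was not always enough; inconclusive = exactly half of the replicate wells pass the set limit; inactive = fewer than half of replicates pass the limit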
RBBP9 inh = human RBBP9 hydrolase inhibition | O75884 | recombinant RBBP9, FP-Rh probe fluorescence polarization | inhibition, % at 7.94 µM | hit rate 0.2% among 220,000;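 active = inhibition above the campaign mean of all tested compounds plus 3 SD, cut at about 14% in these data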
Target sequence (O75884 whole entry, looked up): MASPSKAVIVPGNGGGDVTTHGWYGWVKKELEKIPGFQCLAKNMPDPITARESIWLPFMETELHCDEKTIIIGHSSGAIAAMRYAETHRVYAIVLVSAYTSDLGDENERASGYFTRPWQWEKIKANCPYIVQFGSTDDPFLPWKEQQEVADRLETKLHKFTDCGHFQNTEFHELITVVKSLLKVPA
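Controls: DMSO-treated enzyme wells and wells lacking RBBP9 | Material: RBBP9 protein | Technique: Fluorescence polarization | Replication: Single well per compound, no replicates | Buffer or medium: Tris-NaCl-Pluronic buffer, pH 8.0 | Timing: 30 min compound preincubation, 45 min probe labeling, 25 °C | Read-out basis: Percent inhibition from mP, scaled between DMSO and no-protein wells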
Hck Nef HTS = human Hck-Nef kinase inhibition | Recombinant Hck-YEEI plus Nef, Z-Lyte FRET kinase assay | inhibition, % at 20 µM | hit rate 0.68% among 220,000 | P08631 | AID 463187;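 active = Hck-Nef kinase inhibition above about 50%, limit read from the data; inactive = inhibition below that limit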
Target sequence (P08631 whole entry, looked up): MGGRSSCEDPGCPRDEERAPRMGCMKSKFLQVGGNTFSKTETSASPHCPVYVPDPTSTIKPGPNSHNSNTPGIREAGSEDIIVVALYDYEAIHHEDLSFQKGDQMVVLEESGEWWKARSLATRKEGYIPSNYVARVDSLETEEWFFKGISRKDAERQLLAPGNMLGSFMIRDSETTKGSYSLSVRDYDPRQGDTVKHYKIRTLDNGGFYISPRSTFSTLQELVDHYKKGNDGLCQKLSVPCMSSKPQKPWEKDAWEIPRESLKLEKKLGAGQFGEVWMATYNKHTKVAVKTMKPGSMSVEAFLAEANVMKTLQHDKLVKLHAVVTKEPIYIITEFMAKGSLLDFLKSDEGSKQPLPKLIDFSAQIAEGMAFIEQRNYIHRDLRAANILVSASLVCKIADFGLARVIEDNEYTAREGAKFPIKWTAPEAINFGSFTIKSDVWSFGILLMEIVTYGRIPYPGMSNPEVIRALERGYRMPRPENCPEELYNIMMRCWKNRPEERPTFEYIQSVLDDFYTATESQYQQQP
PfM18AAP inh-2 = PfM18AAP inhibition, confirmation; hit rate 28% among 2,400; shares compounds with PfM18AAP inh-1; inhibition, % at 7.35 µM; recombinant PfM18AAP, H-Glu-NHMec fluorogenic cleavage;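 active = mean inhibition over replicate wells above the hit cutoff set for the earlier primary screen, cut at about 29% in these data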
CTSL1 counter = counter-screen for PFM18AAP inhibitors: confirmation of human cathepsin L inhibitors; purified cathepsin L1, Z-Leu-Arg-MCA fluorescence; 2,400 tested, under 10 active; shares compounds with PfM18AAP inh-1; inhibition, % at 5.96 µM;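 active = average inhibition across replicates above the hit cutoff set in the earlier primary screen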
Hits are given with their value. In the library only some 2.9% were active in any assay of this set; here they are far more common.

Results for CC1Cc2cc(/C(O)=C3/C(=O)C(=O)N(CCN4CCOCC4)C3c3ccc([N+](=O)[O-])cc3)ccc2O1 (stereo unspecified) ?
PfM18AAP inh-1: 33; RanGTP-Impb inh: inactive; PfM18AAP inh-2: inactive; CTSL1 counter: inactive

How did COc1ccc(C2C(C#N)=C(SC)NC3=C2C(=O)CC(C)(C)C3)cc1 (stereo unspecified) do in these assays?
Runt-SMMHC FRET: inactive; Runt-CBFb FRET: inactive; PfM18AAP inh-1: inactive; RanGTP-Impb inh: inactive; RBBP9 inh: inactive; Hck Nef HTS: inactive

How did C/C(=N\Nc1nc(C(=O)O)cs1)c1ccccc1 do in these assays?
Runt-SMMHC FRET: inactive; Runt-CBFb FRET: inactive; PfM18AAP inh-1: 42; RanGTP-Impb inh: inactive; RBBP9 inh: inactive; Hck Nef HTS: inactive; PfM18AAP inh-2: inactive; CTSL1 counter: inactive

What do the screens show for `Cc1cc(C(=O)O)ccc1N=Cc1c(O)ccc2ccccc12`?
PfM18AAP inh-1: inactive; RanGTP-Impb inh: inactive

How did CN(CC(=O)Nc1ccccc1Br)C(=O)CNC(=O)c1ccco1 do in these assays?
RanGTP-Impb inh: inactive

How did CN(C)NC1=CC(=[N+]2CCCC2)CC(C)(C)C1 do in these assays?
Runt-SMMHC FRET: inactive; Runt-CBFb FRET: inactive; PfM18AAP inh-1: inactive; RanGTP-Impb inh: inconclusive; RBBP9 inh: inactive; Hck Nef HTS: inactive

How did N=C1SCC(=O)N1c1ncc(Cc2cccc(Cl)c2)s1 do in these assays?
PfM18AAP inh-1: inactive; RanGTP-Impb inh: inactive; RBBP9 inh: inactive; Hck Nef HTS: inactive

What do the screens show for `Oc1ccc(/C=N/Nc2ccc(C(F)(F)F)cn2)cc1`?
Runt-SMMHC FRET: inactive; Runt-CBFb FRET: inactive; PfM18AAP inh-1: inactive; RanGTP-Impb inh: inactive; RBBP9 inh: inactive; Hck Nef HTS: inactive

Results for CN(C)C(=O)COc1ccc(Oc2ccccc2)cc1 ?
Runt-SMMHC FRET: inactive; Runt-CBFb FRET: inactive; PfM18AAP inh-1: inactive; RanGTP-Impb inh: inactive; RBBP9 inh: inactive; Hck Nef HTS: inactive

What do the screens show for `CCOC(=O)c1[nH]c2c(c1-c1ccccc1)C(=O)CC(c1ccc(OCC)cc1)C2` (stereo unspecified)?
Runt-SMMHC FRET: inactive; Runt-CBFb FRET: inactive; PfM18AAP inh-1: inactive; RanGTP-Impb inh: inactive; RBBP9 inh: inactive; Hck Nef HTS: inactive

How did Cc1nn(-c2ccc(F)cc2)c(-n2cccc2)c1C(=O)N1CCN(C(=O)c2ccco2)CC1 do in these assays?
PfM18AAP inh-1: inactive; RanGTP-Impb inh: inactive

How did Cc1cc(F)ccc1S(=O)(=O)Nc1ccccc1C(=O)Nc1ncn[nH]1 do in these assays?
Runt-SMMHC FRET: inactive; Runt-CBFb FRET: inactive; PfM18AAP inh-1: 49; RanGTP-Impb inh: inactive; RBBP9 inh: inactive; Hck Nef HTS: inactive; PfM18AAP inh-2: 48; CTSL1 counter: inactive

How did CC1Cc2ccccc2N1Cc1cc(=O)c(OCC(=O)NCCc2ccccc2)co1 (stereo unspecified) do in these assays?
RanGTP-Impb inh: inactive

How did O=C(Nc1ccccc1C(F)(F)F)c1ncn[nH]1 do in these assays?
Runt-SMMHC FRET: inactive; Runt-CBFb FRET: inactive; PfM18AAP inh-1: 59; RanGTP-Impb inh: inactive; RBBP9 inh: inactive; Hck Nef HTS: inactive; PfM18AAP inh-2: 57; CTSL1 counter: inactive

Results for O=C(Nn1cnnc1)c1cc(Br)ccc1Cl ?
PfM18AAP inh-1: 60.0; RanGTP-Impb inh: inactive; PfM18AAP inh-2: 55.2; CTSL1 counter: inactive

What do the screens show for `COCCCN(C(=O)CSCc1c(C)noc1C)c1c(N)n(Cc2ccccc2)c(=O)[nH]c1=O`?
RanGTP-Impb inh: inactive

How did Cc1ccccc1OC1CCN(C(=O)c2cc(COc3ccccc3)on2)CC1 do in these assays?
PfM18AAP inh-1: inactive; RanGTP-Impb inh: inactive

How did COc1ccc(OCC(=O)NCc2ccc(Cl)cc2)cc1 do in these assays?
PfM18AAP inh-1: inactive; RanGTP-Impb inh: inactive

Results for CCN1/C(=C2\C(=O)N(C)C(=S)N2C)C=Cc2cc(OC)ccc21 ?
Runt-SMMHC FRET: inactive; Runt-CBFb FRET: inactive; PfM18AAP inh-1: 33.7; RanGTP-Impb inh: inactive; RBBP9 inh: inactive; Hck Nef HTS: inactive; PfM18AAP inh-2: inactive; CTSL1 counter: inactive

How did COc1ccc(NC(=O)CCNS(=O)(=O)c2cccc3nonc23)cc1 do in these assays?
PfM18AAP inh-1: inactive; RanGTP-Impb inh: inactive

What do the screens show for `CCCn1c(N)c(N(CCOC)C(=O)c2ccc([N+](=O)[O-])cc2Cl)c(=O)[nH]c1=O`?
PfM18AAP inh-1: inactive; RanGTP-Impb inh: inactive

What do the screens show for `O=C(O)c1ccc(/C=N/Nc2ncc(C(F)(F)F)cc2Cl)cc1`?
Runt-SMMHC FRET: inactive; Runt-CBFb FRET: inactive; PfM18AAP inh-1: 48.0; RanGTP-Impb inh: inactive; RBBP9 inh: inactive; Hck Nef HTS: inactive; PfM18AAP inh-2: inactive; CTSL1 counter: inactive

Results for Cc1nc2ccccc2n1Cc1n[nH]c(=S)n1-c1ccc(Cl)cc1 ?
Runt-SMMHC FRET: inactive; Runt-CBFb FRET: inactive; PfM18AAP inh-1: 38.8; RanGTP-Impb inh: inactive; RBBP9 inh: inactive; Hck Nef HTS: inactive; PfM18AAP inh-2: inactive; CTSL1 counter: inactive

Results for CCOc1ccc(CN(C)C(=O)c2ccc(NC(=O)CC3SC(N4CCCC4)=NC3=O)cc2)cc1 (stereo unspecified) ?
PfM18AAP inh-1: inactive; RanGTP-Impb inh: inactive

What do the screens show for `CNC(=O)c1c(NC(=O)CCS(=O)(=O)c2ccccc2)sc2c1CCN(C(=O)OC)C2`?
RanGTP-Impb inh: inactive

Results for O=C(NCCNc1ccccc1[N+](=O)[O-])c1cc(F)c(F)cc1Cl ?
PfM18AAP inh-1: inactive; RanGTP-Impb inh: inactive

How did Cc1ccc(C(=O)CSc2ccccn2)cc1 do in these assays?
Runt-SMMHC FRET: inactive; Runt-CBFb FRET: inactive; PfM18AAP inh-1: 43.8; RanGTP-Impb inh: inactive; RBBP9 inh: inactive; Hck Nef HTS: inactive; PfM18AAP inh-2: inactive; CTSL1 counter: inactive

How did COc1ccc(C)cc1NC(=O)Nn1cnnc1 do in these assays?
Runt-SMMHC FRET: inactive; Runt-CBFb FRET: inactive; PfM18AAP inh-1: 62.4; RanGTP-Impb inh: inactive; RBBP9 inh: inactive; Hck Nef HTS: inactive; PfM18AAP inh-2: 56.4; CTSL1 counter: inactive

Results for O=c1cc(N2CCc3ccccc32)[nH]c(=O)n1-c1ccccc1 ?
Runt-SMMHC FRET: inactive; Runt-CBFb FRET: inactive; PfM18AAP inh-1: inactive; RanGTP-Impb inh: inactive; RBBP9 inh: inactive; Hck Nef HTS: inactive

Results for O=c1ccc2cc(O)c(O)cc2o1 ?
Runt-SMMHC FRET: 73; Runt-CBFb FRET: inactive; PfM18AAP inh-1: 42; RanGTP-Impb inh: 81; RBBP9 inh: inactive; Hck Nef HTS: inactive; PfM18AAP inh-2: 30; CTSL1 counter: inactive
